aDG glyco act – increases alpha dystroglycan glycosylation; Pro5-aDG cells, alpha-DG glycosylation AlphaScreen (IIH6); 0% Pro5, 100% B10-LARGE cell signal; AID 624168; 0.22% of 360,000 active; activation, % at 10 µM;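 active = activation of at least 8% versus controls, or a plate z-score of at least 8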;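 also: Pro5 are CHO cells carrying HIG-tagged alpha-DG that lacks glycosylation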
MPTP block – blocks calcium-induced mitochondrial swelling; isolated mouse mitochondria, Ca2+ swelling absorbance, 30 min; inhibition, % at 10 µM; 1.4% of 360,000 active;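 active = inhibition of 50% or more, scaled per plate between neutral and stimulator controls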;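 also: 0% = DMSO wells given calcium and 100% = 1 mM EGTA wells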
ADAM17 inh – ADAM17 inhibition, QFRET primary screen; recombinant ADAM17, EDANS/DABCYL FRET peptide cleavage; inhibition, % at 6.95 µM; 0.83% of 370,000 active; AID 720648;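 active = inhibition above the mean of compounds lying between control limits plus 3 SD, set per campaign, cut at about 8.5% in these data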;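 also: 0% = DMSO-only wells as the low control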
ADAM10 inh – ADAM10 inhibition, QFRET primary screen; inhibition, % at 7 µM; 0.62% of 370,000 active; recombinant ADAM10, EDANS/DABCYL FRET peptide cleavage, 3 h; AID 720582; O14672;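 active = inhibition above a per-campaign cutoff equal to the mean of compounds falling between control-based bounds plus 3 SD, cut at about 20% in these data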;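 also: 0% = DMSO wells while the 100% control is not disclosed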
Target sequence (O14672 214-748 limits assumed): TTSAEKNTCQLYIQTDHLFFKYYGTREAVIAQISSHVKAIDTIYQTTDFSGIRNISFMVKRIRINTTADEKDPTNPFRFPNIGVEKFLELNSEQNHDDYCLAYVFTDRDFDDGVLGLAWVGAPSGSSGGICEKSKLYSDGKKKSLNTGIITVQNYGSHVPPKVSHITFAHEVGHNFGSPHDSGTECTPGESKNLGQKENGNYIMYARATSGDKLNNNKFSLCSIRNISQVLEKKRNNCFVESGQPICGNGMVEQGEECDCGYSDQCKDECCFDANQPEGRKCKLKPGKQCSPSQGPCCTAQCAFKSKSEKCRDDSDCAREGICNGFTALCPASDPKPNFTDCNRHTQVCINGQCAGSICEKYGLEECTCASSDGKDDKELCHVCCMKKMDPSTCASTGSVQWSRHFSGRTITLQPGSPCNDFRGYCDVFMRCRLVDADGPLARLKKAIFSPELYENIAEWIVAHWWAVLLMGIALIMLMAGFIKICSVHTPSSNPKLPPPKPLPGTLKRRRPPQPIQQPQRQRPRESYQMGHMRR
V-ATPase pHluor – regulators of yeast V-ATPase proton transport | S. cerevisiae, pHLuorin cytosolic pH fluorescence | response, % at 10 µM | 0.37% of 350,000 active; in the data active = response mostly above about 7.3%, no sharp cut-off; inactive = mostly below about 5.4%; also: actives read high
Hep lipid drop – modulators of hepatic lipid droplet formation; AML12 mouse hepatocytes, oleate lipid droplets, BODIPY imaging; inhibition, % at 6.5 µM; 0.4% of 240,000 active; AID 1656;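 active = lipid droplet intensity inhibited by at least 50%, with more than 500 cells counted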
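Material: mouse AML12 hepatocyte cell line, fixed after treatment; Timing: compound with oleate, overnight; Technique: high-content imaging of BODIPY-stained droplets and DAPI nuclei; Probe or stimulus: oleate, 100 µM final; Dosing: compound at 6.5 µM only.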
MPTP counter – mitochondrial membrane potential, counter-screen; shares compounds with MPTP block; isolated mitochondria, Rhodamine 123 fluorescence; inhibition, % at 10 µM; 78% of 5,000 active; in the data active = inhibition above about 22%;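 also: 0% = DMSO vehicle and 100% = positive control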
ADAM10 confirm – confirmation of inhibitors of human ADAM10 | shares compounds with ADAM10 inh | ADAM10 QFRET peptide cleavage, EDANS fluorescence | inhibition, % at 6.95 µM | 1% of 2,100 active | AID 743208;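 active = inhibition above about 20% chosen separately for each screening run, limit read from the data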;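 also: 0% = DMSO wells and 100% = marimastat wells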
ADAM17 ctr – inhibits human ADAM17 in ADAM10 exosite counter-screen | shares compounds with ADAM10 inh | ADAM17 QFRET peptide cleavage, EDANS fluorescence | inhibition, % at 6.95 µM | 0.5% of 2,100 active | AID 743214;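 active = mean triplicate inhibition above the solvent-only control wells' mean plus 3 SD, cut at about 12% in these data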;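 also: 0% = DMSO wells and 100% = marimastat wells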
ADAM10 ctr – counter-screen for ADAM17 exosite inhibitors: inhibitors of human ADAM10. shares compounds with ADAM17 inh. recombinant ADAM10, EDANS/DABCYL FRET peptide cleavage, 3 h. inhibition, % at 6.95 µM. 47% of 2,900 active. AID 743256;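 active = mean inhibition over the triplicate runs exceeds the activity threshold set in the earlier primary screen, cut at about 20% in these data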;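 also: 0% = DMSO wells and 100% = marimastat wells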
ADAM17 confirm – human ADAM17 inhibition, confirmation. shares compounds with ADAM17 inh. recombinant ADAM17, EDANS/DABCYL QFRET peptide cleavage. inhibition, % at 6.95 µM. 65% of 2,900 active. AID 743257;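 active = mean inhibition across replicates above the hit cutoff set in the primary screen, cut at about 8.5% in these data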;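 also: 0% = DMSO wells and 100% = marimastat wells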
* marks the source's active call; other numbers are inactive results; · = no result given. Hits are enriched below; roughly 3.1% of the tested compounds scored in any of these assays.

SMILES	aDG glyco act	MPTP block	ADAM17 inh	ADAM10 inh	V-ATPase pHluor	Hep lipid drop	MPTP counter	ADAM10 confirm	ADAM17 ctr	ADAM10 ctr	ADAM17 confirm
Nn1c(SCC(=O)Nc2ccc(Br)cn2)nnc1-c1n[nH]c2c1CCC2	·	·	-1	-2	·	·	·	·	·	·	·
CN(C)S(=O)(=O)Oc1cccc(C(=O)Nc2ccc(Cl)c(Cl)c2)c1	4	96*	9.2*	1	-5	·	91*	·	·	35*	20*
Cc1ccc(NC(=O)CSc2nn(-c3ccccc3)c(=S)s2)cc1S(=O)(=O)N(C)C	3	98*	9.0*	22*	2	-4	76*	5	2	33*	19*
CCN(CC)S(=O)(=O)c1cccc(NC(=O)Nc2cccc(C(F)(F)F)c2)c1	1	87*	11*	30*	-2	-7	69*	6	2	55*	29*
C(=C\c1ccccc1)/CSc1nnc(COc2ccccc2)n1Cc1ccco1	·	·	6	19	·	·	·	·	·	·	·
C[C@H](NC(=O)NCc1ccc(F)cc1)C(=O)O	0	-11	0	-9	-4	5	·	·	·	·	·
CSc1ccc(S(=O)(=O)Nc2ccc3c4c(cccc24)CC3)cc1	1	61*	7	20*	-3	·	73*	10	3	·	·
COc1ccc(S[C@]2(C(=O)N3CCN(c4ncccn4)CC3)CC(=O)N(c3ccc4ccccc4c3)[C@@H]2c2ccc(OC)cc2)cc1	·	·	0	-4	·	·	·	·	·	·	·
Nc1cc2c(cc1[N+](=O)[O-])-c1ccccc1C2=NO	0	3	3	1	3	·	·	·	·	·	·
CC1Cc2cc(/C=C3/SC(=S)NC3=O)ccc2O1 (stereo unspecified)	0	23	-1	3	1	29	·	·	·	·	·
N#CC(c1cccc(Cl)c1)c1ccc2c(C(F)(F)F)cc(C(F)(F)F)nc2n1 (stereo unspecified)	-1	114*	-3	1	6	31	90*	·	·	·	·
CC(Sc1nnc(-c2ccco2)n1C)C(=O)N(C)C1CCCCC1 (stereo unspecified)	0	-2	-3	-7	-2	·	·	·	·	·	·
CCc1ccc(NC(=O)c2ccc(F)c(S(=O)(=O)NCC3COc4ccccc4O3)c2)cc1 (stereo unspecified)	4	84*	13*	29*	-6	4	78*	12	4	43*	19*
O=C(Nc1cc(Cl)cc(Cl)c1)c1cccc(OC(F)F)c1	2	96*	12*	27*	0	17	96*	7	2	23*	13*
COc1ccc(C2C(C(=O)N3CCN(c4ccccc4C)CC3)CC(=O)N2c2ccc(OC)cc2)cc1 (stereo unspecified)	·	·	-2	3	·	·	·	·	·	·	·
COC(=O)c1ccc(C(C(=O)NCc2ccccc2)N(Cc2cccs2)C(=O)c2cnccn2)cc1 (stereo unspecified)	0	1	-2	7	-6	-13	·	·	·	·	·
CCN(c1ccccc1)S(=O)(=O)c1cc(C(=O)Nc2ccc(Br)cc2)ccc1F	3	97*	12*	24*	-1	11	89*	8	3	26*	13*
CC(C)c1ccc(CNc2ccc3c(c2)ncn3C)cc1	0	56*	-3	-18	0	-10	58*	·	·	·	·
C=CCN1C(=O)/C(=C/c2ccc(OCC(=O)O)cc2)S/C1=N/c1nccs1	1	1	-2	2	-2	6	·	·	·	·	·
CCC(C(=O)OCC(=O)Nc1ccc(SC(F)F)cc1)c1ccccc1 (stereo unspecified)	0	78*	12*	29*	3	-2	88*	5	3	43*	23*
C=CCCC(=O)N1CCC(C(=O)NC2CCCc3ccccc32)CC1 (stereo unspecified)	·	·	2	-2	·	·	·	·	·	·	·
O=C(/C=C/c1cccc([N+](=O)[O-])c1)NCCSCc1cccc(Cl)c1	0	63*	13*	19	3	-2	56*	·	·	22*	12*
CCCCOc1ccc(C(=O)NC2CCCCN(Cc3ccccc3C)C2=O)cc1 (stereo unspecified)	·	·	0	1	·	·	·	·	·	·	·
Cc1ccccc1OCCCSc1nc2ccccc2[nH]1	1	68*	8.8*	19	-1	15	99*	·	·	15	10*
CCOc1ccc(CN(C)Cc2cc(=O)oc3c(C)c(C)ccc23)cc1OC	2	52*	9.4*	7	0	·	85*	·	·	-4	-1
SMILES	aDG glyco act	MPTP block	ADAM17 inh	ADAM10 inh	V-ATPase pHluor	Hep lipid drop	MPTP counter	ADAM10 confirm	ADAM17 ctr	ADAM10 ctr	ADAM17 confirm
O=C(CCc1ccc(S(=O)(=O)NCCc2ccccc2)cc1)N1CCN(Cc2ccc3c(c2)OCO3)CC1	0	54*	4	21*	4	13	24*	6	2	·	·
COc1ccc(-c2nnc(SCC(=O)Nc3ccc(S(=O)(=O)Nc4nccs4)cc3)n2-c2ccc(OC)cc2)cc1	·	·	6	19	·	·	·	·	·	·	·
C=CC[C@@H](CC(=O)N(CCO)Cc1ccccc1)C(=O)N[C@@H](COC(=O)[C@@H](CC=C)Cc1ccc(F)cc1)Cc1c[nH]c2ccccc12	1	1	8	18	3	·	·	·	·	·	·
C#CCOCCOCCOCCNc1nc(N2CCN(C(=O)[C@H](CCCCN)n3cc([C@@H](N)CC(C)C)nn3)CC2)nc(N2CCN(C(=O)[C@H](Cc3cc4ccccc4[nH]3)n3cc([C@@H](N)CC(C)C)nn3)CC2)n1	·	·	-23	-94	·	·	·	·	·	·	·
CCCN(CC(=O)Nc1cccc(Br)c1)CC(=O)Nc1ccc(F)c(F)c1F	1	74*	21*	32*	-3	-15	75*	2	1	29*	15*
O=C(c1ccc(CSc2nc3ccncc3[nH]2)cc1)N1CCN(c2cccc(Cl)c2)CC1	1	90*	9.1*	15	1	-22	103*	·	·	28*	15*
O=S(=O)(NCC(Nc1ccccc1)c1ccccc1)c1ccc(Cl)cc1 (stereo unspecified)	0	52*	9.0*	15	-1	-24	74*	·	·	36*	21*
CCOc1cc(C(=O)OCC(=O)Nc2ccc(SC(F)F)cc2)cc(OCC)c1OCC	0	50*	10*	19	3	33	61*	·	·	38*	18*
CC(CCN1CCC(C(O)(c2ccccc2)c2ccccc2)CC1)Oc1ccc(F)cc1 (stereo unspecified)	·	·	3	8	·	·	·	·	·	·	·

Assay outcomes (PubChem BioAssay)
